In test [1] the test system is Fusarium oxysporum. Nature of the test: Growth inhibition of Fusarium oxysporum at 30 uM after 48 hr by 96-well microtiter based microdilution method. Type of test: functional. The following applies: read-out: GI. Summed up:
(§1)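 Conidia from 7-10-day-old PDA cultures adjusted photometrically (%T at 625 nm) to 1.0 × 10^6 conidia/mL. Compounds dissolved in 95% ethanol at 12 mM (stock) and diluted 1:4 with MOPS-buffered RPMI. Final concentrations were 0.3, 3.0, 30.0 µM in 96-well plates. Incubated at 24 °C with a 12-h photoperiod. Growth was read as absorbance at 620 nm at 48 h. Percent inhibition was pooled from two experiments replicated in time. Controls were broth+inoculum and solvent+broth wells.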

Test [2] deals with Fusarium oxysporum. Description: Growth inhibition of Fusarium oxysporum at 0.3 to 30 uM after 48 hr by 96-well microtiter based microdilution method. Format: functional, organism-based. A digest of the protocol:
as §1

In test [3] the test system is Colletotrichum gloeosporioides. Description: Growth inhibition of Colletotrichum gloeosporioides at 0.3 to 30 uM after 48 hr by 96-well microtiter based microdilution method. Type of test: functional, organism-based. Summed up:
as §1

Test [4] relates to Colletotrichum gloeosporioides. Description: Growth inhibition of Colletotrichum gloeosporioides at 30 uM after 48 hr by 96-well microtiter based microdilution method. The following applies: read-out: GI. Format: functional. Summed up: as §1
The test system of test [5] is Colletotrichum fragariae. Nature of the test: Antifungal activity against Colletotrichum fragariae after 72 hr by 96-well microtiter based microdilution method. Format: functional, organism-based. Summed up: (§2)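 Conidia from 7–10-day PDA cultures (24 °C, 12-h photoperiod) were counted photometrically from %T at 625 nm. Compounds were taken from 12 mM stocks in 95% ethanol, diluted 1:4 in MOPS-buffered RPMI, and tested at six final concentrations (1.55–50.0 µM) with incubation under the same growth conditions.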

In test [6] the test system is Botrytis cinerea. Description: Antifungal activity against Botryotinia fuckeliana after 72 hr by 96-well microtiter based microdilution method. Format: functional, organism-based. Summed up:
as §2

Test [7] concerns Colletotrichum gloeosporioides. Description: Antifungal activity against Colletotrichum gloeosporioides after 48 hr by 96-well microtiter based microdilution method. Type of test: functional, organism-based. Summed up: as §2
Test [8] deals with Fusarium oxysporum. Description: Antifungal activity against Fusarium oxysporum after 72 hr by 96-well microtiter based microdilution method. Type of test: functional, organism-based. Summed up:
as §2

Test [9] concerns Colletotrichum gloeosporioides. Nature of the test: Antifungal activity against Colletotrichum gloeosporioides after 72 hr by 96-well microtiter based microdilution method. Format: functional, organism-based. A digest of the protocol:
as §2

For test [10], the system named is Colletotrichum acutatum. Nature of the test: Antifungal activity against Colletotrichum acutatum after 72 hr by 96-well microtiter based microdilution method. Format: functional, organism-based. Summed up: as §2
Test [11] relates to Phomopsis obscurans. Description: Antifungal activity against Phomopsis obscurans after 48 hr by 96-well microtiter based microdilution method. The conditions noted are these: Paraphomopsis obscurans. Type of test: functional, organism-based. A digest of the protocol:
as §2

Test [12] has as its system Botrytis cinerea. Nature of the test: Antifungal activity against Botryotinia fuckeliana after 48 hr by 96-well microtiter based microdilution method. Type of test: functional, organism-based. Summed up:
as §2

For test [13], the system named is Colletotrichum fragariae. Description: Antifungal activity against Colletotrichum fragariae after 48 hr by 96-well microtiter based microdilution method. Type of test: functional, organism-based. A digest of the protocol:
as §2

The test system of test [14] is Phomopsis viticola. Nature of the test: Antifungal activity against Phomopsis viticola after 48 hr by 96-well microtiter based microdilution method.
The subject of test [15] is Phomopsis obscurans. Description: Antifungal activity against Phomopsis obscurans after 72 hr by 96-well microtiter based microdilution method. Type of test: functional, organism-based. The following applies: Paraphomopsis obscurans. A digest of the protocol: as §2
The test system of test [16] is Fusarium oxysporum. Nature of the test: Antifungal activity against Fusarium oxysporum after 48 hr by 96-well microtiter based microdilution method. Format: functional, organism-based. Summed up: as §2
Test [17] has as its system Colletotrichum acutatum. Nature of the test: Antifungal activity against Colletotrichum acutatum after 48 hr by 96-well microtiter based microdilution method. Format: functional, organism-based. Summed up:
as §2

Test [18] relates to Phomopsis viticola. Nature of the test: Antifungal activity against Phomopsis viticola after 72 hr by 96-well microtiter based microdilution method.
The subject of test [19] is Colletotrichum acutatum. Description: Growth inhibition of Colletotrichum acutatum at 3 uM after 48 hr by 96-well microtiter based microdilution method. Format: functional, organism-based. A digest of the protocol:
(§3)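 Three-point broth microdilution used final concentrations of 0.3, 3.0 and 30.0 µM, diluted from 12 mM ethanol stocks into MOPS-buffered RPMI. Conidial inoculum was counted photometrically at 625 nm and incubated at 24 °C with a 12-h photoperiod. A620 was read at 48 h and converted to percent growth inhibition. Controls were inoculated broth wells and solvent wells without inoculum.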

For test [20], the system named is Fusarium oxysporum. Nature of the test: Growth inhibition of Fusarium oxysporum at 0.3 uM after 48 hr by 96-well microtiter based microdilution method. Format: functional. The following applies: read-out: GI. A digest of the protocol: (§4)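 F. oxysporum conidia (photometric count, %T 625 nm) were tested in MOPS-buffered RPMI broth microdilution at final concentrations of 0.3, 3.0 and 30.0 µM, diluted from 12 mM ethanol stocks. Plates were incubated at 24 °C with a 12-h photoperiod, and A620 was read at 48 h. Mean percent growth inhibition was pooled from two experiments replicated in time.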

The subject of test [21] is Colletotrichum gloeosporioides. Nature of the test: Growth inhibition of Colletotrichum gloeosporioides at 3 uM after 48 hr by 96-well microtiter based microdilution method. Type of test: functional. The conditions noted are these: read-out: GI. A digest of the protocol:
as §3

Test [22] concerns Fusarium oxysporum. Nature of the test: Growth inhibition of Fusarium oxysporum at 3 uM after 48 hr by 96-well microtiter based microdilution method. Format: functional. The conditions noted are these: read-out: GI. Summed up:
as §4

Test [23] deals with Colletotrichum fragariae. Description: Growth inhibition of Colletotrichum fragariae at 3 uM after 48 hr by 96-well microtiter based microdilution method. Format: functional, organism-based. A digest of the protocol: as §3

SMILES strings stand for the structures. Calls of active or inactive are those of the source. The calls are words filed in the database; no cut-off is given here.

On to `CC#CC#Cc1ccc(C#CC(Cl)COC(C)=O)s1` (stereo not given), for which the figures for the inhibition of growth at 30 µM (in the test on Fusarium oxysporum [1]; in [4]) were 82% and 81%, respectively. Moreover, the “growth inhibition (GI)” value (in the test with Fusarium oxysporum [2]; in [3]) was “Active” throughout.
With `C(#C[C@@H]1CC[C@H]1C#Cc1ccc(-c2cccs2)s1)c1ccc(-c2cccs2)s1`, the “growth inhibition (GI)” value (in the test on Fusarium oxysporum [2]; in [3]) was “inactive” throughout.
Turning to `OCCC#Cc1ccc(-c2cccs2)s1`, the “growth inhibition (GI)” value (with Fusarium oxysporum [2]; in [3]) was “Active” throughout.
As for `O=C1C2CC=CCC2C(=O)N1SC(Cl)(Cl)Cl` (stereo not given) [CAPTAN], the IC50 in the test on Colletotrichum fragariae [5] was 2.1 µM; in the test with Botrytis cinerea [6], below 1.6 µM; in test [7], below 1.6 µM; in the test on Fusarium oxysporum [8], 5.8 µM; in test [9] it was below 1.6 µM; with Colletotrichum acutatum [10] it was 2.1 µM. Also, the IC50 in the test with Phomopsis obscurans [11] was 2.4 µM; with Botrytis cinerea [12], below 1.6 µM; in the test with Colletotrichum fragariae [13], below 1.6 µM; in the test with Phomopsis viticola [14], 18 µM; in the test with Phomopsis obscurans [15] it was 3.9 µM; in the test with Fusarium oxysporum [16], 2.2 µM. In addition, the IC50 in the test on Colletotrichum acutatum [17] was below 1.6 µM; with Phomopsis viticola [18], 20 µM.
Turning to `c1csc(-c2ccc(-c3cccs3)s2)c1` [ALPHA-TERTHIENYL], the IC50 in the test on Colletotrichum fragariae [5] is 9 µM; in the test on Botrytis cinerea [6] it was above 50 µM; in test [7], below 1.6 µM; in the test with Fusarium oxysporum [8], above 50 µM; in [9], below 1.6 µM; in the test on Colletotrichum acutatum [10] it was 5.3 µM. The half-maximal inhibitory concentration (IC50) in the test with Phomopsis obscurans [11] was 7.2 µM; in the test on Botrytis cinerea [12], above 50 µM; in the test with Colletotrichum fragariae [13], 4.9 µM; with Phomopsis viticola [14] it was below 6.3 µM; in the test on Phomopsis obscurans [15], 9.6 µM; with Fusarium oxysporum [16], 5 µM. In addition, the IC50 in the test with Colletotrichum acutatum [17] was 3 µM; with Phomopsis viticola [18], below 6.3 µM. Moreover, the “growth inhibition (GI)” value (with Colletotrichum acutatum [19]; in the test on Fusarium oxysporum [2]; with Colletotrichum fragariae [23]; in test [3]) was “Active” throughout. In addition, in the test on Fusarium oxysporum [20], the inhibition of growth at 0.3 µM came out at 25%. Moreover, the inhibition of growth at 3 µM (in test [21]; in the test with Fusarium oxysporum [22]) was 98% in each case.
With `CC(=O)OCC(C#Cc1ccc(-c2cccs2)s1)OC(C)=O` (stereo not given), the “growth inhibition (GI)” value (in the test on Fusarium oxysporum [2]; in [3]) was “inactive” throughout.
With `CC(C)CC(=O)OCCC#Cc1ccc(-c2cccs2)s1`, the “growth inhibition (GI)” value (in the test on Fusarium oxysporum [2]; in [3]) was “inactive” in each case.
On to `CC#CC#Cc1ccc(C#CCCO)s1`, for which the inhibition of growth at 30 µM (in the test on Fusarium oxysporum [1]; in test [4]) was 100% throughout. In addition, the IC50 turned out to be 12.5 µM with Colletotrichum fragariae [5]; 41 µM with Botrytis cinerea [6]; 2.6 µM in test [7]; 20 µM with Fusarium oxysporum [8]; 6 µM in test [9]; 19.2 µM in the test on Colletotrichum acutatum [10]. For the same compound, the IC50 in the test with Phomopsis obscurans [11] was 2.9 µM; in the test with Botrytis cinerea [12], 29.4 µM; in the test on Colletotrichum fragariae [13] it was 4.4 µM; in the test on Phomopsis viticola [14] it was below 1.6 µM; in the test with Phomopsis obscurans [15] it was 13.5 µM; in the test with Fusarium oxysporum [16], 9.5 µM. The IC50 came out at 3.5 µM with Colletotrichum acutatum [17] and 4 µM in the test with Phomopsis viticola [18]. Further, the “growth inhibition (GI)” value (in the test on Fusarium oxysporum [2]; in [3]) was “Active” throughout.
`C=CC#Cc1ccc(-c2cccs2)s1`: the inhibition of growth at 30 µM (in the test with Fusarium oxysporum [1]; in test [4]) was 96% each time. Moreover, the IC50 was 46 µM in the test with Colletotrichum fragariae [5]; above 50 µM in the test on Botrytis cinerea [6]; 4.2 µM in test [7]; above 50 µM in the test on Fusarium oxysporum [8]; 10.2 µM in test [9]; 28.5 µM in the test with Colletotrichum acutatum [10]. In addition, the IC50 with Phomopsis obscurans [11] was above 50 µM; in the test on Botrytis cinerea [12] it was above 50 µM; with Colletotrichum fragariae [13], 28 µM; in the test on Phomopsis viticola [14], 19.5 µM; in the test on Phomopsis obscurans [15] it was above 50 µM; in the test with Fusarium oxysporum [16] it was above 50 µM. Also, the figures for the IC50 in the test on Colletotrichum acutatum [17] and with Phomopsis viticola [18] were 7.6 µM and 22 µM, respectively. For the same compound, the “growth inhibition (GI)” value (with Fusarium oxysporum [2]; in [3]) was “Active” throughout.
As for `C(#C[C@@H]1CC[C@@H]1C#Cc1ccc(-c2cccs2)s1)c1ccc(-c2cccs2)s1`, the “growth inhibition (GI)” value (in the test with Fusarium oxysporum [2]; in test [3]) was “inactive” throughout.

The values above are taken from ChEMBL document CHEMBL3045213, “Antifungal activity of thiophenes from Echinops ritro” (J Agric Food Chem, 2006).
